# Positions count from the first letter of the chain named. Calls of active or inactive are those of the source. No cut-off for these calls is given here.
# Experiments:
# [1] = biological target: T1, Lysosomal acid glucosylceramidase (Homo sapiens, UniProt P04062); assay: Competitive inhibition of wild type human glucocerebrosidase using 4-methylumbelliferyl beta-D-glucopyranoside as substrate after 15 mins by Dixon and Line-Weaver Burk plot analysis […]
# T1 sequence (P04062 whole entry): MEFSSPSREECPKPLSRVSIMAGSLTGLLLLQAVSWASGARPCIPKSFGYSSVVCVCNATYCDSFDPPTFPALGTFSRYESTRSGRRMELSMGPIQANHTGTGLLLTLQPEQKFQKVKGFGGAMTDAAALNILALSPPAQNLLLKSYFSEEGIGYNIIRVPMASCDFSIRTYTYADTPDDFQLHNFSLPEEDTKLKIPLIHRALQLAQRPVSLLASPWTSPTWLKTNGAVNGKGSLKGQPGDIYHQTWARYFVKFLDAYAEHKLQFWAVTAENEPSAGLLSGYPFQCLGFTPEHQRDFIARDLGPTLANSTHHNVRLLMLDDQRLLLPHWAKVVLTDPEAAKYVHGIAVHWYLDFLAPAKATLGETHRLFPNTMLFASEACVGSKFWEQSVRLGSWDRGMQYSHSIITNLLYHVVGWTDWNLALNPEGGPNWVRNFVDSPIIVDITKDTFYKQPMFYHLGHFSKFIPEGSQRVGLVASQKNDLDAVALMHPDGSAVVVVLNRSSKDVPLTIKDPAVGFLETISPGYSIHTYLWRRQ
# [2] = biological target: Lysosomal alpha-glucosidase (Homo sapiens) (UniProt P10253); assay: Inhibition of human lysosomal alpha-glucosidase using 4-methylumbelliferyl alpha-D-glucopyranoside as substrate at 200 uM by fluorimetric analysis
# Outline: (§1)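 Enzyme source was a lysosomal-enzyme-enriched ConA-bound human placental fraction, run in 100 mM citrate–phosphate pH 4.5 with 0.025% human serum albumin at 37 °C. Compound was tested at 200 μM in triplicate. An equal volume of 4-MU substrate was added: α-Glc 3.0 mM (α-glucosidase), α-Gal 1.0 mM (α-galactosidase), β-Gal 0.5 mM (β-galactosidase). Reactions were stopped with 4-fold excess 100 mM aminomethylpropanol and fluorescence read at 365/460 nm.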
# [3] = organism: Homo sapiens; assay: Inhibition of human lysosomal alpha-galactosidase using 4-methylumbelliferyl alpha-D-galactopyranoside as substrate at 200 uM by fluorimetric analysis; outline: as §1
# [4] = biological target: T2, Beta-galactosidase (Homo sapiens) (UniProt P16278); assay: Inhibition of human lysosomal beta-galactosidase using 4-methylumbelliferyl beta-Dgalactopyranoside as substrate at 200 uM by fluorimetric analysis; outline: as §1
# T2 sequence (whole entry): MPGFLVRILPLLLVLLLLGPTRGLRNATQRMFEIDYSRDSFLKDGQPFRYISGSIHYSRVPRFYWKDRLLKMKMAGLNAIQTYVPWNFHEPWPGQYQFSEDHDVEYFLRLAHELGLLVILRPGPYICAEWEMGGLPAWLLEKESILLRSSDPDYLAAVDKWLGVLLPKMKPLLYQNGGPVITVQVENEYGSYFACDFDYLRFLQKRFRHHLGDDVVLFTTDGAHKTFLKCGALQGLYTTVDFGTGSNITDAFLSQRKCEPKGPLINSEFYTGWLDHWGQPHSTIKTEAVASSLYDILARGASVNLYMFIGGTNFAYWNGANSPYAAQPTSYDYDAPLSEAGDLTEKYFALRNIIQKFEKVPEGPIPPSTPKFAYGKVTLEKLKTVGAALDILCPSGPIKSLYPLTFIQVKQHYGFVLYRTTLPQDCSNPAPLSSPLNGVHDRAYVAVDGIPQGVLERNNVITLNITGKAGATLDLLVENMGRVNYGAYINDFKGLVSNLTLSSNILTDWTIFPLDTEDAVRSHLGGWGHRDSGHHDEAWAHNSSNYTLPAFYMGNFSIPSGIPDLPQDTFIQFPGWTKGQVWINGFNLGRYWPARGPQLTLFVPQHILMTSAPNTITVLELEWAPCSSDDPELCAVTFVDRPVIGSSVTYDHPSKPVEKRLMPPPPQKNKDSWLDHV
# [5] = biological target: T3, Lysosomal acid glucosylceramidase (Homo sapiens) (UniProt P04062); assay: Thermal denaturation of human glucocerebrosidase by differential scanning fluorimetry assessed as change in melting temperature at 100 uM and pH 7
# T3 sequence (whole entry): T1 sequence (P04062 whole entry)
# [6] = system: T4, Lysosomal acid glucosylceramidase (Homo sapiens), P04062 [N409S]; assay: Activation of intracellular glucocerebrosidase p.N370S mutant in gaucher patient fibroblast using 4-methylumbelliferyl beta-D-glucopyranoside as substrate relative to control
# T4 sequence (whole entry): T1 sequence (P04062 whole entry) with N409S
# [7] = organism: Homo sapiens; assay: Activation of intracellular glucocerebrosidase p.L444P mutant in gaucher patient fibroblast using 4-methylumbelliferyl beta-D-glucopyranoside as substrate relative to control
# [8] = system: T4, Lysosomal acid glucosylceramidase (Homo sapiens), P04062 [N409S]; assay: Activation of intracellular glucocerebrosidase p.N370S mutant in gaucher patient fibroblast using 4-methylumbelliferyl beta-D-glucopyranoside as substrate assessed as concentration at which 50% of maximum increase in activity
# [9] = organism: Homo sapiens; assay: Activation of intracellular glucocerebrosidase p.L444P mutant in gaucher patient fibroblast using 4-methylumbelliferyl beta-D-glucopyranoside as substrate assessed as concentration at which 50% of maximum increase in activity
# [10] = biological target: T1, Lysosomal acid glucosylceramidase; assay: Competitive inhibition of wild type human glucocerebrosidase using 2,4-dinitrophenyl beta-D-glucopyranoside as substrate after 3 mins by Dixon and Line-Weaver Burk plot analysis at pH 5
# Outline: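 Continuous UV assay with 4.0 nM GBA and 2,4-dinitrophenyl β-D-glucoside, started by adding enzyme. A400 was followed, linear over 3 min. Three substrate levels were run at about seven inhibitor levels (0.2–5 Ki), with nonlinear fit to a competitive model checked by Dixon and Lineweaver–Burk plots.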
SMILES,Ki [1] [µM],inhibition [2],inhibition [3],inhibition [4],deltaTm [5] [K],fold change (FC) [6],fold change (FC) [7],Activity [8] [nM],Activity [9] [nM],Ki [10] [µM]
O[C@@H]1[C@@H](O)[C@@H](CCSCCc2ccccc2)NC[C@H]1O,0.003,inactive,inactive,inactive,14,2.2,1.1,2.8,2.1,
O=C(NCCSCC[C@H]1NC[C@@H](O)[C@H](O)[C@H]1O)Nc1ccccc1,0.012,inactive,inactive,inactive,11,2.3,1.1,90,64,
CC(C)(C)SCC[C@H]1NC[C@@H](O)[C@H](O)[C@H]1O,,inactive,inactive,inactive,8.4,2.3,1.2,49,25,0.029
O[C@@H]1[C@@H](O)[C@@H](CCSC2CCCCC2)NC[C@H]1O,0.004,inactive,inactive,inactive,13,2.2,1.3,1.3,0.6,
O[C@H]1[C@H](O)CNC[C@@H]1O,,inactive,inactive,inactive,3.6,1.5,1.1,24000,44600,
O=C(CSCC[C@H]1NC[C@@H](O)[C@H](O)[C@H]1O)NCc1ccccc1,,inactive,inactive,inactive,11,2.5,1.3,190,63,0.03
CC[C@H]1NC[C@@H](O)[C@H](O)[C@H]1O,,inactive,inactive,inactive,4.4,2.1,1.2,,7000,1.1
C=C[C@H]1NC[C@@H](O)[C@H](O)[C@H]1O,,inactive,inactive,inactive,3.4,1.4,1.3,1800,1700,2.7
O[C@@H]1[C@@H](O)[C@@H](CCSCc2ccccc2)NC[C@H]1O,0.019,inactive,inactive,inactive,13,2.1,1.1,1.6,2.6,
CC(C)SCC[C@H]1NC[C@@H](O)[C@H](O)[C@H]1O,,inactive,inactive,inactive,7.8,2.3,1.4,38,2.2,0.076
O[C@@H]1[C@@H](O)[C@@H](CCSC2CCCC2)NC[C@H]1O,0.006,inactive,inactive,inactive,11,2.2,1.4,5.3,1.2,

# More lines, now with the values ahead:
Ki [1] [µM],inhibition [2],inhibition [3],inhibition [4],deltaTm [5] [K],fold change (FC) [6],fold change (FC) [7],Activity [8] [nM],Activity [9] [nM],Ki [10] [µM],SMILES
,inactive,inactive,inactive,8.2,2.7,1.3,2700,2900,0.2,CCCC(=O)NCCSCC[C@H]1NC[C@@H](O)[C@H](O)[C@H]1O
,inactive,inactive,inactive,7.6,3.2,1.3,4500,1500,0.45,O=C(CCCSCC[C@H]1NC[C@@H](O)[C@H](O)[C@H]1O)N1CCOCC1
,inactive,inactive,inactive,10,2.7,1.3,800,500,0.25,CCN(CC)C(=O)CCCSCC[C@H]1NC[C@@H](O)[C@H](O)[C@H]1O
0.0044,inactive,inactive,inactive,14,2,1.2,1.2,0.3,,CC(C)CCSCC[C@H]1NC[C@@H](O)[C@H](O)[C@H]1O
,inactive,inactive,inactive,7,2.5,1.3,600,300,0.18,CCSCC[C@H]1NC[C@@H](O)[C@H](O)[C@H]1O
0.018,inactive,inactive,inactive,11,2.4,1.3,18,12,,CCCCSCC[C@H]1NC[C@@H](O)[C@H](O)[C@H]1O

# From ChEMBL document CHEMBL2029267, “Rapid assembly of a library of lipophilic iminosugars via the thiol-ene reaction yields promising pharmacological chaperones for the treatment of Gaucher disease” (J Med Chem, 2012)
